Assay results reported in ChEMBL document CHEMBL5058577, “EUbOPEN Chemogenomics Library 2 (Multiplex)” (2022).

System: Fibroblast
Assay: Multiplex assay against human fibroblast
Assay type: toxicity, cell-based
Procedure, shortened: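 Live cells carried four stains from seeding: Hoechst33342, BioTracker Green Microtubule Cytoskeleton Dye, MitoTracker Red and Annexin V Alexa Fluor 680. They were imaged on a CQ1 microscope at 37°C and 5% CO2 after compound addition. Using CellPathfinder machine-learning gating, cells were split into Hoechst high-intensity objects or normal cells, normal cells into healthy, pyknosed or fragmented nuclei, and pyknosed cells into mitotic or apoptotic; tubulin, mitochondrial-mass and membrane-permeability phenotypes are per cents of healthy-nucleus cells.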

[1] = 12 h, 1 µM, compound concentration 1 uM, replicate 1
[2] = 12 h, 1 µM, compound concentration 1 uM, replicate 2
[3] = 12 h, 10 µM, compound concentration 10 uM, replicate 1
[4] = 12 h, 10 µM, compound concentration 10 uM, replicate 2
[5] = 24 h, 1 µM, compound concentration 1 uM, replicate 1
[6] = 24 h, 1 µM, compound concentration 1 uM, replicate 2
[7] = 24 h, 10 µM, compound concentration 10 uM, replicate 1
[8] = 24 h, 10 µM, compound concentration 10 uM, replicate 2
[9] = 48 h, 1 µM, compound concentration 1 uM, replicate 1
[10] = 48 h, 1 µM, compound concentration 1 uM, replicate 2
[11] = 48 h, 10 µM, compound concentration 10 uM, replicate 1
[12] = 48 h, 10 µM, compound concentration 10 uM, replicate 2

CC(C)c1noc(N2CCC(COc3ccc(-c4ccc(S(C)(=O)=O)cc4)nc3)CC2)n1 [GSK-1292263]
Population Apoptotic (%) [1]: 38%
Population Fragmented Nuclei (%) [1]: 14%
Population Healthy Nuclei (%) [1]: 74%
Population Hoechst High Intensity Objects (%) [1]: 2%
Population Membrane Permeable-Phenotype (%) [1]: 0%
Population Mitochondria Different-Phenotype (%) [1]: 1%
Population Mitotic Cells (%) [1]: 61%
Population Normal (%) [1]: 97%
Population Pyknosed Nuclei (%) [1]: 11%
Population Tubulin-Different-Phenotype (%) [1]: 21%
Total Cell Count [1]: 189
Population Apoptotic (%) [2]: 29%
Population Fragmented Nuclei (%) [2]: 18%
Population Healthy Nuclei (%) [2]: 50%
Population Hoechst High Intensity Objects (%) [2]: 6%
Population Membrane Permeable-Phenotype (%) [2]: 4%
Population Mitochondria Different-Phenotype (%) [2]: 5%
Population Mitotic Cells (%) [2]: 70%
Population Normal (%) [2]: 93%
Population Pyknosed Nuclei (%) [2]: 31%
Population Tubulin-Different-Phenotype (%) [2]: 41%
Total Cell Count [2]: 149
Population Apoptotic (%) [3]: 39%
Population Fragmented Nuclei (%) [3]: 8%
Population Healthy Nuclei (%) [3]: 65%
Population Hoechst High Intensity Objects (%) [3]: 3%
Population Membrane Permeable-Phenotype (%) [3]: 1%
Population Mitochondria Different-Phenotype (%) [3]: 5%
Population Mitotic Cells (%) [3]: 60%
Population Normal (%) [3]: 96%
Population Pyknosed Nuclei (%) [3]: 26%
Population Tubulin-Different-Phenotype (%) [3]: 39%
Total Cell Count [3]: 162
Population Apoptotic (%) [4]: 35%
Population Fragmented Nuclei (%) [4]: 26%
Population Healthy Nuclei (%) [4]: 45%
Population Hoechst High Intensity Objects (%) [4]: 2%
Population Membrane Permeable-Phenotype (%) [4]: 6%
Population Mitochondria Different-Phenotype (%) [4]: 10%
Population Mitotic Cells (%) [4]: 64%
Population Normal (%) [4]: 97%
Population Pyknosed Nuclei (%) [4]: 27%
Population Tubulin-Different-Phenotype (%) [4]: 61%
Total Cell Count [4]: 145
Population Apoptotic (%) [5]: 50%
Population Fragmented Nuclei (%) [5]: 9%
Population Healthy Nuclei (%) [5]: 78%
Population Hoechst High Intensity Objects (%) [5]: 3%
Population Membrane Permeable-Phenotype (%) [5]: 1%
Population Mitochondria Different-Phenotype (%) [5]: 0%
Population Mitotic Cells (%) [5]: 50%
Population Normal (%) [5]: 96%
Population Pyknosed Nuclei (%) [5]: 11%
Population Tubulin-Different-Phenotype (%) [5]: 17%
Total Cell Count [5]: 182
Population Apoptotic (%) [6]: 44%
Population Fragmented Nuclei (%) [6]: 20%
Population Healthy Nuclei (%) [6]: 53%
Population Hoechst High Intensity Objects (%) [6]: 7%
Population Membrane Permeable-Phenotype (%) [6]: 4%
Population Mitochondria Different-Phenotype (%) [6]: 2%
Population Mitotic Cells (%) [6]: 55%
Population Normal (%) [6]: 92%
Population Pyknosed Nuclei (%) [6]: 25%
Population Tubulin-Different-Phenotype (%) [6]: 41%
Total Cell Count [6]: 142
Population Apoptotic (%) [7]: 52%
Population Fragmented Nuclei (%) [7]: 12%
Population Healthy Nuclei (%) [7]: 67%
Population Hoechst High Intensity Objects (%) [7]: 2%
Population Membrane Permeable-Phenotype (%) [7]: 1%
Population Mitochondria Different-Phenotype (%) [7]: 5%
Population Mitotic Cells (%) [7]: 47%
Population Normal (%) [7]: 97%
Population Pyknosed Nuclei (%) [7]: 20%
Population Tubulin-Different-Phenotype (%) [7]: 50%
Total Cell Count [7]: 168
Population Apoptotic (%) [8]: 46%
Population Fragmented Nuclei (%) [8]: 21%
Population Healthy Nuclei (%) [8]: 55%
Population Hoechst High Intensity Objects (%) [8]: 3%
Population Membrane Permeable-Phenotype (%) [8]: 10%
Population Mitochondria Different-Phenotype (%) [8]: 10%
Population Mitotic Cells (%) [8]: 53%
Population Normal (%) [8]: 96%
Population Pyknosed Nuclei (%) [8]: 23%
Population Tubulin-Different-Phenotype (%) [8]: 56%
Total Cell Count [8]: 123
Population Apoptotic (%) [9]: 66%
Population Fragmented Nuclei (%) [9]: 19%
Population Healthy Nuclei (%) [9]: 74%
Population Hoechst High Intensity Objects (%) [9]: 3%
Population Membrane Permeable-Phenotype (%) [9]: 0%
Population Mitochondria Different-Phenotype (%) [9]: 1%
Population Mitotic Cells (%) [9]: 33%
Population Normal (%) [9]: 96%
Population Pyknosed Nuclei (%) [9]: 6%
Population Tubulin-Different-Phenotype (%) [9]: 22%
Total Cell Count [9]: 193
Population Apoptotic (%) [10]: 54%
Population Fragmented Nuclei (%) [10]: 27%
Population Healthy Nuclei (%) [10]: 47%
Population Hoechst High Intensity Objects (%) [10]: 8%
Population Membrane Permeable-Phenotype (%) [10]: 13%
Population Mitochondria Different-Phenotype (%) [10]: 4%
Population Mitotic Cells (%) [10]: 45%
Population Normal (%) [10]: 91%
Population Pyknosed Nuclei (%) [10]: 24%
Population Tubulin-Different-Phenotype (%) [10]: 55%
Total Cell Count [10]: 156
Population Apoptotic (%) [11]: 63%
Population Fragmented Nuclei (%) [11]: 13%
Population Healthy Nuclei (%) [11]: 65%
Population Hoechst High Intensity Objects (%) [11]: 2%
Population Membrane Permeable-Phenotype (%) [11]: 0%
Population Mitochondria Different-Phenotype (%) [11]: 8%
Population Mitotic Cells (%) [11]: 36%
Population Normal (%) [11]: 97%
Population Pyknosed Nuclei (%) [11]: 20%
Population Tubulin-Different-Phenotype (%) [11]: 48%
Total Cell Count [11]: 164
Population Apoptotic (%) [12]: 50%
Population Fragmented Nuclei (%) [12]: 31%
Population Healthy Nuclei (%) [12]: 51%
Population Hoechst High Intensity Objects (%) [12]: 0%
Population Membrane Permeable-Phenotype (%) [12]: 9%
Population Mitochondria Different-Phenotype (%) [12]: 14%
Population Mitotic Cells (%) [12]: 50%
Population Normal (%) [12]: 100%
Population Pyknosed Nuclei (%) [12]: 17%
Population Tubulin-Different-Phenotype (%) [12]: 76%
Total Cell Count [12]: 125
